{"source": "ChEMBL document CHEMBL5550111", "about": "“Design, synthesis and biological evaluation of aryloxy thiophosphoramidate triesters of anticancer nucleoside analogues” (Bioorg Med Chem, 2024)", "key": {"HepG2": {"tested_on": "HepG2", "assay": "Cytotoxicity against human HepG2 cells assessed as inhibition of cell viability incubated for 72 hrs by MTS assay", "assay_type": "functional, cell-based", "conditions": "HepG2, 72 h", "procedure,_shortened": "(§1)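 Cells seeded at 0.5 to 100 × 10^3 per well the day before treatment, then exposed for 72 h to 9 serial concentrations (3.16-fold dilutions, top 198 μM), in duplicate. MTS added for a final 4 h at 37 °C and absorbance read. IC50 is the concentration giving 50% loss of viability. MI% is the maximum inhibition over the tested range.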"}, "PC-3": {"tested_on": "PC-3", "assay": "Cytotoxicity against human PC-3 cells assessed as inhibition of cell viability incubated for 72 hrs by MTS assay", "assay_type": "functional, cell-based", "conditions": "PC-3, 72 h", "procedure,_shortened": "as §1"}, "MOLT-4 [1]": {"tested_on": "MOLT-4", "assay": "Cytotoxicity against human MOLT-4 cells assessed as inhibition of cell viability incubated for 72 hrs by MTS assay", "assay_type": "functional, cell-based", "conditions": "MOLT-4, 72 h", "procedure,_shortened": "as §1"}, "K562 [2]": {"tested_on": "K562", "assay": "Cytotoxicity against human K562 cells assessed as inhibition of cell viability incubated for 72 hrs by MTS assay", "assay_type": "functional, cell-based", "conditions": "K562, 72 h", "procedure,_shortened": "as §1"}, "HT-29": {"tested_on": "HT-29", "assay": "Cytotoxicity against human HT-29 cells assessed as maximum inhibition of cell viability upto 198 uM incubated for 72 hrs by MTS assay relative to control", "assay_type": "functional", "conditions": "up to 198 µM", "procedure,_shortened": "(§2)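 Cells seeded at 0.5 to 100 × 10^3 per well the day before drug addition, then exposed to compound for 72 h. MTS added afterwards, with a further 4 h at 37 °C, and absorbance read. Tested in duplicate at 9 serial 3.16-fold dilutions, top concentration 198 μM. MI% is the maximum inhibition of viability across the tested range.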"}, "BXPC-3 [3]": {"tested_on": "BXPC-3", "assay": "Cytotoxicity against human BXPC-3 cells assessed as inhibition of cell viability incubated for 72 hrs by MTS assay", "assay_type": "functional, cell-based", "conditions": "BXPC-3, 72 h", "procedure,_shortened": "as §1"}, "SK-MES-1": {"tested_on": "SK-MES-1", "assay": "Cytotoxicity against human SK-MES-1 cells assessed as inhibition of cell viability incubated for 72 hrs by MTS assay", "assay_type": "functional, cell-based", "conditions": "SK-MES-1, 72 h", "procedure,_shortened": "as §1"}, "RPMI-8226 [4]": {"tested_on": "RPMI-8226", "assay": "Cytotoxicity against human RPMI-8226 cells assessed as maximum inhibition of cell viability upto 198 uM incubated for 72 hrs by MTS assay relative to control", "assay_type": "functional", "conditions": "up to 198 µM", "procedure,_shortened": "as §2"}, "MCF7": {"tested_on": "MCF7", "assay": "Cytotoxicity against human MCF7 cells assessed as maximum inhibition of cell viability upto 198 uM incubated for 72 hrs by MTS assay relative to control", "assay_type": "functional", "conditions": "up to 198 µM", "procedure,_shortened": "as §2"}, "HL-60 [5]": {"tested_on": "HL-60", "assay": "Cytotoxicity against human HL-60 cells assessed as inhibition of cell viability incubated for 72 hrs by MTS assay", "assay_type": "functional, cell-based", "conditions": "HL-60, 72 h", "procedure,_shortened": "as §1"}, "MDA-MB-231": {"tested_on": "MDA-MB-231", "assay": "Cytotoxicity against human MDA-MB-231 cells assessed as maximum inhibition of cell viability upto 198 uM incubated for 72 hrs by MTS assay relative to control", "assay_type": "functional", "conditions": "up to 198 µM", "procedure,_shortened": "as §2"}, "HL-60 [6]": {"tested_on": "HL-60", "assay": "Cytotoxicity against human HL-60 cells assessed as maximum inhibition of cell viability upto 198 uM incubated for 72 hrs by MTS assay relative to control", "assay_type": "functional", "conditions": "up to 198 µM", "procedure,_shortened": "as §2"}, "PANC-1": {"tested_on": "PANC-1", "assay": "Cytotoxicity against human PANC-1 cells assessed as maximum inhibition of cell viability upto 198 uM incubated for 72 hrs by MTS assay relative to control", "assay_type": "functional", "conditions": "up to 198 µM", "procedure,_shortened": "as §2"}, "K562 [7]": {"tested_on": "K562", "assay": "Cytotoxicity against human K562 cells assessed as maximum inhibition of cell viability upto 198 uM incubated for 72 hrs by MTS assay relative to control", "assay_type": "functional", "conditions": "up to 198 µM", "procedure,_shortened": "as §2"}, "[8]": {"assay": "Cytotoxicity against human ACHN-luc2 cells assessed as maximum inhibition of cell viability upto 198 uM incubated for 72 hrs by MTS assay relative to control", "assay_type": "functional", "conditions": "up to 198 µM", "procedure,_shortened": "as §2"}, "A2780": {"tested_on": "A2780", "assay": "Cytotoxicity against human A2780 cells assessed as maximum inhibition of cell viability upto 198 uM incubated for 72 hrs by MTS assay relative to control", "assay_type": "functional", "conditions": "up to 198 µM", "procedure,_shortened": "as §2"}, "[9]": {"assay": "Cytotoxicity against human T24/83 cells assessed as inhibition of cell viability incubated for 72 hrs by MTS assay", "assay_type": "functional, cell-based", "conditions": "T24/83, 72 h", "procedure,_shortened": "as §1"}, "5637": {"tested_on": "5637", "assay": "Cytotoxicity against human 5637 cells assessed as inhibition of cell viability incubated for 72 hrs by MTS assay", "assay_type": "functional, cell-based", "conditions": "Homo sapiens, 5637, 72 h", "procedure,_shortened": "as §1"}, "OVCAR-3": {"tested_on": "OVCAR-3", "assay": "Cytotoxicity against human OVCAR-3 cells assessed as maximum inhibition of cell viability upto 198 uM incubated for 72 hrs by MTS assay relative to control", "assay_type": "functional", "conditions": "up to 198 µM", "procedure,_shortened": "as §2"}, "MOLT-4 [10]": {"tested_on": "MOLT-4", "assay": "Cytotoxicity against human MOLT-4 cells assessed as maximum inhibition of cell viability upto 198 uM incubated for 72 hrs by MTS assay relative to control", "assay_type": "functional", "conditions": "up to 198 µM", "procedure,_shortened": "as §2"}, "BXPC-3 [11]": {"tested_on": "BXPC-3", "assay": "Cytotoxicity against human BXPC-3 cells assessed as maximum inhibition of cell viability upto 198 uM incubated for 72 hrs by MTS assay relative to control", "assay_type": "functional", "conditions": "up to 198 µM", "procedure,_shortened": "as §2"}, "KG-1": {"tested_on": "KG-1", "assay": "Cytotoxicity against human KG-1 cells assessed as inhibition of cell viability incubated for 72 hrs by MTS assay", "assay_type": "functional, cell-based", "conditions": "KG-1, 72 h", "procedure,_shortened": "as §1"}, "RPMI-8226 [12]": {"tested_on": "RPMI-8226", "assay": "Cytotoxicity against human RPMI-8226 cells assessed as inhibition of cell viability incubated for 72 hrs by MTS assay", "assay_type": "functional, cell-based", "conditions": "RPMI-8226, 72 h", "procedure,_shortened": "as §1"}}, "data": [{"smiles": "CC(=O)O[C@H]1C(=O)[C@@]2(C)[C@H]([C@H](OC(=O)c3ccccc3)[C@]3(O)C[C@H](OC(=O)[C@H](O)[C@@H](NC(=O)c4ccccc4)c4ccccc4)C(C)=C1C3(C)C)[C@]1(OC(C)=O)CO[C@@H]1C[C@@H]2O", "note": "[PACLITAXEL]", "values": [{"measurement": "IC50", "setting": "HepG2", "value": 60, "unit": "nM"}, {"measurement": "IC50", "setting": "PC-3", "value": 10, "unit": "nM"}, {"measurement": "IC50", "setting": "MOLT-4 [1]", "value": 4, "unit": "nM"}, {"measurement": "IC50", "setting": "K562 [2]", "value": 13, "unit": "nM"}, {"measurement": "Imax", "setting": "HT-29", "value": 79, "unit": "%"}, {"measurement": "IC50", "setting": "BXPC-3 [3]", "value": 5, "unit": "nM"}, {"measurement": "IC50", "setting": "SK-MES-1", "value": 10, "unit": "nM"}, {"measurement": "Imax", "setting": "RPMI-8226 [4]", "value": 95, "unit": "%"}, {"measurement": "Imax", "setting": "MCF7", "value": 75, "unit": "%"}, {"measurement": "IC50", "setting": "HL-60 [5]", "value": 12, "unit": "nM"}, {"measurement": "Imax", "setting": "MDA-MB-231", "value": 70, "unit": "%"}, {"measurement": "Imax", "setting": "HL-60 [6]", "value": 97, "unit": "%"}, {"measurement": "Imax", "setting": "PANC-1", "value": 56, "unit": "%"}, {"measurement": "Imax", "setting": "K562 [7]", "value": 87, "unit": "%"}, {"measurement": "Imax", "setting": "[8]", "value": 47, "unit": "%"}, {"measurement": "Imax", "setting": "A2780", "value": 72, "unit": "%"}, {"measurement": "IC50", "setting": "[9]", "value": 4, "unit": "nM"}, {"measurement": "IC50", "setting": "5637", "value": 2, "unit": "nM"}, {"measurement": "Imax", "setting": "OVCAR-3", "value": 59, "unit": "%"}, {"measurement": "Imax", "setting": "MOLT-4 [10]", "value": 99, "unit": "%"}, {"measurement": "Imax", "setting": "BXPC-3 [11]", "value": 85, "unit": "%"}, {"measurement": "IC50", "setting": "KG-1", "value": 68, "unit": "nM"}, {"measurement": "IC50", "setting": "RPMI-8226 [12]", "value": 2, "unit": "nM"}]}]}
